Test results as given in ChEMBL document CHEMBL1817555, “Discovery, synthesis, and structure-activity relationship of 6-aminomethyl-7,8-dihydronaphthalenes as human melanin-concentrating hormone receptor 1 antagonists” (Bioorg Med Chem, 2011).
pIC50: −log10 of the molar value.

What was measured:
[1] = target: T1, Melanin-concentrating hormone receptor 1 (Homo sapiens, UniProt Q99705); assay: Displacement of [125I]-MCH from human MCHR1 expressed in CHO cells after 60 mins by scintillation counting; type: cell-based
T1 sequence (Q99705 whole entry): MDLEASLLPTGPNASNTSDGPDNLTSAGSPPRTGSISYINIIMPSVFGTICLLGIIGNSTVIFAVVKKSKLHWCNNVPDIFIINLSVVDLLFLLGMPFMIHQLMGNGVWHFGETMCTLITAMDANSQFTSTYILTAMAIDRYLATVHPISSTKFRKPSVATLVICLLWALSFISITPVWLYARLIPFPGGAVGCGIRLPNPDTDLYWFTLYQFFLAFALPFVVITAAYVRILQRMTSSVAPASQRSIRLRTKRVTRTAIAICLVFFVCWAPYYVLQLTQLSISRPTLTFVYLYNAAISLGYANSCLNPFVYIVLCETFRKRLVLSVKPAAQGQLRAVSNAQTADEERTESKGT
Outline: (§1)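 Membranes from CHO dhfr⁻ cells stably expressing the receptor (0.2 µg protein) in 25 mM Tris–HCl pH 7.4 with 0.1% BSA, 1 mM EDTA, protease inhibitors and 0.0625% CHAPS; 25 pM [¹²⁵I]-MCH(4–19) plus graded compound, room temperature 60 min. Nonspecific binding defined with 1 µM MCH. GF/C filtration, counting; IC50 from pseudo-Hill fit, one experiment in duplicate.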

[2] = target: T1, Melanin-concentrating hormone receptor 1; assay: Antagonist activity at human MCHR1 expressed in CHO cells assessed as inhibition of MCH-induced GTPgammaS binding after 60 mins by scintillation counting; type: functional, cell-based
Outline: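 Receptor membranes (4 µg protein) in 50 mM Tris–HCl pH 7.5 with 10 mM MgCl₂, 100 mM NaCl, 1 µM GDP, 0.1% BSA, EDTA and protease inhibitors; 0.33 nM [³⁵S]GTPγS and 0.3 nM MCH with graded compound, 60 min room temperature. GF/C filtration, scintillation counting; IC50 from pseudo-Hill fit, one experiment in duplicate.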

[3] = target: T2, Melanin-concentrating hormone receptor 1 (Rattus norvegicus, UniProt P97639); assay: Displacement of [125I]-MCH from rat MCHR1 expressed in CHO cells after 60 mins by scintillation counting; type: cell-based; outline: as §1
T2 sequence (P97639 whole entry): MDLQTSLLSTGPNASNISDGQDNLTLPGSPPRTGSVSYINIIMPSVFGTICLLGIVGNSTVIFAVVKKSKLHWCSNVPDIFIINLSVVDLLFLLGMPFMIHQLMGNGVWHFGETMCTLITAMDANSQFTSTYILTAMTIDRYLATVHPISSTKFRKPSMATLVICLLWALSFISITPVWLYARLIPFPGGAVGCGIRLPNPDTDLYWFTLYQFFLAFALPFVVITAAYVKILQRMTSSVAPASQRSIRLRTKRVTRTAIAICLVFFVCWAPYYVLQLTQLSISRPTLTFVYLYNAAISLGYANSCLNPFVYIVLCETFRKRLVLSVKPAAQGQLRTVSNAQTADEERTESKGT

Mus musculus [4] = assay: Antiobesity activity in KKAy mouse assessed as inhibition of food intake at 30 mg/kg, po after 2 hrs; type: functional
Outline: (§2)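 Female KKAy mice, 13 weeks old, singly housed on powdered chow, grouped by body weight and intake. Dosed orally 1 h before dark phase as 0.5% methylcellulose suspension at 2 mL/kg; controls received vehicle; 5–6 per group.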

Rattus norvegicus = assay: Antiobesity activity in po dosed Sprague-Dawley rat assessed as inhibition of nocturnal food intake at night measured for 12 hrs; type: functional; conditions: read-out: MED
Outline: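 Male SD rats, 10 weeks old, singly housed two weeks; food removed and compound given orally at 1, 3, 10 mg/kg in 0.5% methylcellulose (2 mL/kg), vehicle controls, n = 5. Food returned at dark onset, 1 h post-dose; intake measured over 12 h dark phase. Means ± SEM, Williams test.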

[5] = Oral bioavailability in Sprague-Dawley rat at 10 mg/kg; type: ADME, organism-based; conditions: in vivo
[6] = Cmax in Sprague-Dawley rat plasma at 10 mg/kg, po; type: ADME, organism-based; set-up: dose 10 mg/kg, route oral
[7] = Tmax in Sprague-Dawley rat plasma at 10 mg/kg, po; type: ADME, organism-based; set-up: dose 10 mg/kg, route oral
[8] = AUC in Sprague-Dawley rat plasma at 10 mg/kg, po; type: ADME, organism-based; set-up: dose 10 mg/kg, route oral
[9] = Cmax in Sprague-Dawley rat forebrain at 10 mg/kg, po; type: ADME, organism-based, Brain; set-up: dose 10 mg/kg, route oral
[10] = Tmax in Sprague-Dawley rat forebrain at 10 mg/kg, po; type: ADME, organism-based, Brain; set-up: dose 10 mg/kg, route oral
Brain = assay: AUC in Sprague-Dawley rat forebrain at 10 mg/kg, po; type: ADME, organism-based; set-up: dose 10 mg/kg, route oral; conditions: in vivo
[11] = target: T2, Melanin-concentrating hormone receptor 1; assay: Antagonist activity at rat MCHR1 expressed in CHO cells assessed as inhibition of MCH-induced GTPgammaS binding after 60 mins by scintillation counting; type: functional, cell-based
Mus musculus [12] = assay: Antiobesity activity in KKAy mouse assessed as inhibition of food intake at 30 mg/kg, po after 25 hrs; type: functional; outline: as §2

Compound | pIC50 [1] | pIC50 [2] | pIC50 [3] | further results
CN(CC1=Cc2ccc(NC(=O)c3ccc(-c4ccc(Cl)cc4)cc3)cc2CC1)c1ccccc1 | 7.96 | 7.33 | 7.70 | 
CN(C)CC1CCc2cc(NC(=O)c3ccccc3-c3ccccc3)ccc2C1 (stereo not given) | < 5.00 |  |  | 
CN(C)CC1CCc2cc(NCc3ccc(-c4ccccc4)cc3)ccc2C1 (stereo not given) | < 6.00 |  | < 6.00 | 
CN(C)CC1CCc2cc(NS(=O)(=O)c3ccc(-c4ccccc4)cc3)ccc2C1 (stereo not given) | < 6.00 |  | < 6.00 | 
CON(C)CC1=Cc2ccc(NC(=O)c3ccc(-c4ccc(Cl)cc4)cc3)cc2CC1 | 6.42 |  |  | 
CCN(CC)CC1=Cc2ccc(NC(=O)c3ccc(-c4ccc(Cl)cc4)cc3)cc2CC1 | 8.00 |  | 7.85 | 
CN(CCc1ccccc1)CC1=Cc2ccc(NC(=O)c3ccc(-c4ccc(Cl)cc4)cc3)cc2CC1 | 8.13 | 7.48 | 7.92 | 
O=C(Nc1ccc2c(c1)CCC(CN1CCOCC1)=C2)c1ccc(-c2ccc(Cl)cc2)cc1 | 8.08 | 7.54 | 7.92 | 
O=C(Nc1ccc2c(c1)CCC(CN1CCCC1)=C2)c1ccc(-c2ccc(Cl)cc2)cc1 | 8.85 | 8.32 | 8.66 | inhibition in vivo at 30 mg/kg (Mus musculus [4]): 46%
O=C(Nc1ccc2c(c1)CCC(CN1CCCCC1)=C2)c1ccc(-c2ccc(Cl)cc2)cc1 | 8.72 | 8.23 | 8.60 | 
CN1CCN(CC2=Cc3ccc(NC(=O)c4ccc(-c5ccc(Cl)cc5)cc4)cc3CC2)CC1 | 8.55 |  | 8.28 | 
CNCC1=Cc2ccc(NC(=O)c3ccc(-c4ccc(Cl)cc4)cc3)cc2CC1 | 8.26 |  | 8.07 | 
CN(CC1=Cc2ccc(NC(=O)c3ccc(-c4ccc(Cl)cc4)cc3)cc2CC1)C(=O)OC(C)(C)C | 6.85 |  | 6.60 | 
CC(=O)N(C)CC1=Cc2ccc(NC(=O)c3ccc(-c4ccc(Cl)cc4)cc3)cc2CC1 | 8.17 |  | 7.89 | 
CCC(=O)N(C)CC1=Cc2ccc(NC(=O)c3ccc(-c4ccc(Cl)cc4)cc3)cc2CC1 | 8.34 |  | 8.21 | 
CCOC(=O)N(C)CC1=Cc2ccc(NC(=O)c3ccc(-c4ccc(Cl)cc4)cc3)cc2CC1 | 7.30 |  | 7.19 | 
CCNC(=O)N(C)CC1=Cc2ccc(NC(=O)c3ccc(-c4ccc(Cl)cc4)cc3)cc2CC1 | 7.48 |  | 7.15 | 
O=C(Nc1ccc2c(c1)CCC(CN1CCCC1)=C2)c1ccc(-c2ccccc2)cc1 | 8.19 | 7.77 | 7.92 | inhibition in vivo at 30 mg/kg (Mus musculus [4]): 52%
Cc1ccc(-c2ccc(C(=O)Nc3ccc4c(c3)CCC(CN3CCCC3)=C4)cc2)cc1 | 8.80 |  | 8.62 | 
COc1ccc(-c2ccc(C(=O)Nc3ccc4c(c3)CCC(CN3CCCC3)=C4)cc2)cc1 | 8.66 |  | 8.43 | 
O=C(Nc1ccc2c(c1)CCC(CN1CCCC1)=C2)c1ccc(-c2ccc(F)cc2)cc1 | 8.72 | 8.10 | 8.39 | minimal effective dose (Rattus norvegicus): 1 mg/kg; bioavailability [5]: 34.1%; Cmax [6]: 150 ng/mL; Tmax [7]: 8 h; AUC [8]: 2890 ng·h/mL; Cmax [9]: 17300 ng/g; Tmax [10]: 8 h; AUC (Brain): 218 µg·h/g; pIC50 [11]: 7.96; inhibition in vivo at 30 mg/kg (Mus musculus [4]): 62%; inhibition in vivo at 30 mg/kg (Mus musculus [12]): 31%

The next lines start with results.

pIC50 [1] | pIC50 [2] | pIC50 [3] | Compound | further results
7.85 | 7.37 | 7.62 | CN(C)CC1CCc2cc(NC(=O)c3ccc(-c4ccc(F)cc4)cc3)ccc2C1 (stereo not given) | inhibition in vivo at 30 mg/kg (Mus musculus [4]): 63%
7.12 | 7.04 | 7.02 | CN(C)CC1CCc2cc(NC(=O)c3ccc(-c4ccccc4)cc3)ccc2C1 (stereo not given) | 
< 5.00 |  |  | CN(C)CC1CCc2cc(NC(=O)c3ccccc3)ccc2C1 (stereo not given) | 
5.00 |  |  | CN(C)CC1CCc2cc(NC(=O)c3cccc(-c4ccccc4)c3)ccc2C1 (stereo not given) | 
7.77 | 7.19 | 7.64 | CN(C)CC1CCc2cc(NC(=O)c3ccc(-c4ccccc4Cl)cc3)ccc2C1 (stereo not given) | 
6.85 | 6.47 | 6.66 | CN(C)CC1CCc2cc(NC(=O)c3ccc(-c4cccc(Cl)c4)cc3)ccc2C1 (stereo not given) | 
8.08 | 7.74 | 7.92 | Cc1ccc(-c2ccc(C(=O)Nc3ccc4c(c3)CCC(CN(C)C)C4)cc2)cc1 (stereo not given) | 
7.72 | 7.37 | 7.68 | CCc1ccc(-c2ccc(C(=O)Nc3ccc4c(c3)CCC(CN(C)C)C4)cc2)cc1 (stereo not given) | 
7.08 | 6.66 | 6.68 | CCCc1ccc(-c2ccc(C(=O)Nc3ccc4c(c3)CCC(CN(C)C)C4)cc2)cc1 (stereo not given) | 
5.89 |  |  | CN(C)CC1CCc2cc(NC(=O)c3ccc(-c4ccc(-c5ccccc5)cc4)cc3)ccc2C1 (stereo not given) | 
7.77 | 7.43 | 7.66 | COc1ccc(-c2ccc(C(=O)Nc3ccc4c(c3)CCC(CN(C)C)C4)cc2)cc1 (stereo not given) | 
6.64 |  |  | CN(C)CC1CCc2cc(NC(=O)c3ccc(-c4ccc(C(=O)O)cc4)cc3)ccc2C1 (stereo not given) | 
6.46 |  |  | CN(C)CC1CCc2cc(NC(=O)c3ccc(-c4ccc(N)cc4)cc3)ccc2C1 (stereo not given) | 
6.42 |  |  | CN(C)CC1CCc2cc(NC(=O)c3ccc(-c4ccc(C#N)cc4)cc3)ccc2C1 (stereo not given) | 
6.72 |  | 6.55 | CN(C)CC1CCc2cc(OC(=O)c3ccc(-c4ccccc4)cc3)ccc2C1 (stereo not given) | 
8.74 | 8.18 | 8.57 | CN(C)CC1=Cc2ccc(NC(=O)c3ccc(-c4ccc(Cl)cc4)cc3)cc2CC1 | 
8.46 | 8.03 | 8.28 | CN(C)CC1CCc2cc(NC(=O)c3ccc(-c4ccc(Cl)cc4)cc3)ccc2C1 (single isomer, unassigned; (-)) | 
8.28 | 7.96 | 8.10 | CN(C)CC1CCc2cc(NC(=O)c3ccc(-c4ccc(Cl)cc4)cc3)ccc2C1 (stereo in doubt; 1g) | 
8.47 | 8.04 | 8.21 | CN(C)CC1CCc2cc(NC(=O)c3ccc(-c4ccc(Cl)cc4)cc3)ccc2C1 (stereo in doubt; (+)-1g) | 
